How the values were obtained:
[1] = biological target: Glycogen synthase kinase-3 beta (Homo sapiens, UniProt P49841); experiment: Inhibition of human GSK3-beta by fluorescence anisotropy binding assay
Outline: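 Competitive fluorescence anisotropy binding against a fluorescently labelled inhibitor. Compound typically 24 pM–25 µM final, DMSO <3%. Equilibrated 60–180 min at ambient temperature; anisotropy read at ex 485/em 535 nm. Assay error ±0.2 log units.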

[2] = Inhibition of GSK3 at 10 uM
[3] = biological target: Vascular endothelial growth factor receptor 2 (Homo sapiens, UniProt P35968); experiment: Inhibition of VEGFR2
[4] = Inhibition of AMPK at 10 uM
[5] = biological target: RAC-alpha serine/threonine-protein kinase (Homo sapiens) (UniProt P31749); experiment: Inhibition of PKBa at 10 uM
[6] = biological target: Dual specificity mitogen-activated protein kinase kinase 1 (Homo sapiens) (UniProt Q02750); experiment: Inhibition of MEK1 at 10 uM
[7] = Inhibition of PKA at 10 uM
[8] = biological target: Cyclin-dependent kinase 2 (Homo sapiens) (UniProt P24941); experiment: Inhibition of CDK2 at 10 uM
[9] = biological target: T1, Serine/threonine-protein kinase Sgk1 (Homo sapiens) (UniProt O00141); experiment: Inhibition of SGK at 10 uM
T1 sequence (whole entry): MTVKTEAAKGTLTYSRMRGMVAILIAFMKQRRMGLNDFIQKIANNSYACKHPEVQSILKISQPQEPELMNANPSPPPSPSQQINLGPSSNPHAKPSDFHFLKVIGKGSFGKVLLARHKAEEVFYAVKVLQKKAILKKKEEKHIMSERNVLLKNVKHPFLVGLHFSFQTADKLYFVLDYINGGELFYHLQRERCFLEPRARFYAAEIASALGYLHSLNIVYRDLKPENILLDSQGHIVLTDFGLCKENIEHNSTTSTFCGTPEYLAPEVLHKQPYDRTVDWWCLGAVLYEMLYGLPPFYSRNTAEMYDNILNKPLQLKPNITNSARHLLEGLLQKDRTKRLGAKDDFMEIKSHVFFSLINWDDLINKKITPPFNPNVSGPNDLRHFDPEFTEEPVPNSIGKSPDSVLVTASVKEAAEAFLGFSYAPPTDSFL

[10] = Inhibition of MAPK at 10 uM
[11] = biological target: T2, Serine/threonine-protein kinase Chk1 (Homo sapiens) (UniProt O14757); experiment: Inhibition of CHK1 at 10 uM
T2 sequence (whole entry): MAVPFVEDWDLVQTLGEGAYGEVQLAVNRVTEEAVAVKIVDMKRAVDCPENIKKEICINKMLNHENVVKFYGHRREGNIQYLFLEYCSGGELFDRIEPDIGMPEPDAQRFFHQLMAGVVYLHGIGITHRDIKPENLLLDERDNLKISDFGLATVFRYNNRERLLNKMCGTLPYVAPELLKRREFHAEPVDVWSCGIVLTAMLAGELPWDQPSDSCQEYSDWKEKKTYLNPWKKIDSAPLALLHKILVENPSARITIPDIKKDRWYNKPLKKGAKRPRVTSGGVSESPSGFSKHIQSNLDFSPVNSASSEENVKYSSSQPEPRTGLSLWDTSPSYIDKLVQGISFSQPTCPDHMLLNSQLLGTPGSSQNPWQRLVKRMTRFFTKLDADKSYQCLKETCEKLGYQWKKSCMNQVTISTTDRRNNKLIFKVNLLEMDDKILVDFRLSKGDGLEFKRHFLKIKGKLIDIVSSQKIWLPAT

[12] = biological target: Glycogen synthase kinase-3 beta (Rattus norvegicus, UniProt P18266); experiment: Inhibition of rat GSK3-beta in L6 cells assessed as accumulation of glycogen; type: cell-based
[13] = biological target: Mitogen-activated protein kinase 8 (Homo sapiens) (UniProt P45983); experiment: Inhibition of JNK1 at 10 uM
Mitogen-activated protein kinase 8 (Homo sapiens), sequence (P45983 whole entry): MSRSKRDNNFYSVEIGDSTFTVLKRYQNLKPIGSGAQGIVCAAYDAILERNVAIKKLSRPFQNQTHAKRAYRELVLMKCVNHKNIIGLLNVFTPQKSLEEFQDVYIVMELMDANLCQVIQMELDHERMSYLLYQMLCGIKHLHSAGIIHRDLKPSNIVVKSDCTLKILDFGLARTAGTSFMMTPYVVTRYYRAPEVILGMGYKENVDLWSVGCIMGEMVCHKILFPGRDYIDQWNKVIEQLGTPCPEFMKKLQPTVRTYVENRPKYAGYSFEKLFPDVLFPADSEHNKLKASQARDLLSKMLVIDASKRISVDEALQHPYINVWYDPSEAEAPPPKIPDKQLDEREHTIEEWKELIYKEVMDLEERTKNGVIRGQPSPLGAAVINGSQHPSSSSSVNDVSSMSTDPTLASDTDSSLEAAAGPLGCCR

Glycogen synthase kinase-3 beta (Homo sapiens, UniProt P49841), sequence (P49841 whole entry): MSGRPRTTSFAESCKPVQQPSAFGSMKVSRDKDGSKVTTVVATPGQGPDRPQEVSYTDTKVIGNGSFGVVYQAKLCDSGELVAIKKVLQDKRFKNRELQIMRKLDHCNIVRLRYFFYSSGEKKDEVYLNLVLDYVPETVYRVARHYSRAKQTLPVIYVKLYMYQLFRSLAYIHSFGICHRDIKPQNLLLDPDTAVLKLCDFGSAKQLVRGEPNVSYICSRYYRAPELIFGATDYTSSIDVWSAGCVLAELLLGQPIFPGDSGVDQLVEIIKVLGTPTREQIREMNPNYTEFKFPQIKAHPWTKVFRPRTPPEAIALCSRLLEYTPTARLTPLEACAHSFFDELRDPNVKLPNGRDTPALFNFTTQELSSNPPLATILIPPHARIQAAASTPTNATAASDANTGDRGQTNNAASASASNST
Glycogen synthase kinase-3 beta (Rattus norvegicus, UniProt P18266), sequence (P18266 whole entry): as the sequence (P49841 whole entry) above, with V240M, T390P, T392A, A400T, T402A counted along it
Dual specificity mitogen-activated protein kinase kinase 1 (Homo sapiens), sequence (Q02750 whole entry): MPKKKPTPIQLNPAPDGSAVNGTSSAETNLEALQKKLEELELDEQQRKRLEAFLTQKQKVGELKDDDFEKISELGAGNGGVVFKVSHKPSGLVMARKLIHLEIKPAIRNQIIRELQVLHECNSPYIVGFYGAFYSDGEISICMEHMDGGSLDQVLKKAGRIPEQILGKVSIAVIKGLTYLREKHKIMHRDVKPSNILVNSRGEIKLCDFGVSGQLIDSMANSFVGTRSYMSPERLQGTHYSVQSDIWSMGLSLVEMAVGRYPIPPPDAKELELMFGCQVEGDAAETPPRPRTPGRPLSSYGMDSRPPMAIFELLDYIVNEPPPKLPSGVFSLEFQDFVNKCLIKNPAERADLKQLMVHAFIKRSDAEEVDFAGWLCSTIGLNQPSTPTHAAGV
Vascular endothelial growth factor receptor 2, sequence (P35968 whole entry): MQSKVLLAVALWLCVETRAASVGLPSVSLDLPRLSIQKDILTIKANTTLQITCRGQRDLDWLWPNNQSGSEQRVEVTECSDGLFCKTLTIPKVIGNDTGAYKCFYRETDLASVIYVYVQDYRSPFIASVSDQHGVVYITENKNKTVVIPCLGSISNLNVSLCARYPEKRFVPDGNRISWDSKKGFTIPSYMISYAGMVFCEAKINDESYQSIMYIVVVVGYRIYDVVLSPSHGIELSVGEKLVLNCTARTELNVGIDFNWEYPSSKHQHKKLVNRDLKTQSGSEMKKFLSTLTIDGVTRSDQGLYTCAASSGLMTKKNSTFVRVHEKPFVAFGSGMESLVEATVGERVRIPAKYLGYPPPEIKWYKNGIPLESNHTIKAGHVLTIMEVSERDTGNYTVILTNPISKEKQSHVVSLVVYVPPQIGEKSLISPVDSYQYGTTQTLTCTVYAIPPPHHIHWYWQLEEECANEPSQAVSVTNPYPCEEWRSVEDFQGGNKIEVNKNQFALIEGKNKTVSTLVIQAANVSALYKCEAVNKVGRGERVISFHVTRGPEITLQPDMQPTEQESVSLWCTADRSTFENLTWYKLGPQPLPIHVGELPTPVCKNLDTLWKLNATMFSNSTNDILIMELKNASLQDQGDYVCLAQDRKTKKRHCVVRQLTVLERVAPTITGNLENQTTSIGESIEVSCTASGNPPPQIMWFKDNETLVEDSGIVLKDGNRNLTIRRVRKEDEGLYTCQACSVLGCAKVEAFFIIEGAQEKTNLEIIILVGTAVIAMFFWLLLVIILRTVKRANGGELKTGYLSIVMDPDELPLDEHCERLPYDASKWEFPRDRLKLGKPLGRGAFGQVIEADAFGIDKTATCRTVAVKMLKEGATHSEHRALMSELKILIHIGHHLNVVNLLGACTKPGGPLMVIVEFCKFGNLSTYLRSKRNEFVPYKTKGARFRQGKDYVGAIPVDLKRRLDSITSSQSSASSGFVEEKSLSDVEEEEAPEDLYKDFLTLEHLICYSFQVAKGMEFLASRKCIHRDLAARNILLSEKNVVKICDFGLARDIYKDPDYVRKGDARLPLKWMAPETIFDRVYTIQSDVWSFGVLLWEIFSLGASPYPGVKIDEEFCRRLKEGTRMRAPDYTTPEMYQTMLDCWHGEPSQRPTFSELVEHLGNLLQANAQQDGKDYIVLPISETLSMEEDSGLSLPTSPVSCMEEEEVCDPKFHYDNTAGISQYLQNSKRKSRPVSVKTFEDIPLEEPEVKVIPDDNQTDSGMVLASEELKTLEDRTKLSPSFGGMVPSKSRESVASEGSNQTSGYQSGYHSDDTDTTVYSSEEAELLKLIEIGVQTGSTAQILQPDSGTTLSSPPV
RAC-alpha serine/threonine-protein kinase (Homo sapiens), sequence (P31749 whole entry): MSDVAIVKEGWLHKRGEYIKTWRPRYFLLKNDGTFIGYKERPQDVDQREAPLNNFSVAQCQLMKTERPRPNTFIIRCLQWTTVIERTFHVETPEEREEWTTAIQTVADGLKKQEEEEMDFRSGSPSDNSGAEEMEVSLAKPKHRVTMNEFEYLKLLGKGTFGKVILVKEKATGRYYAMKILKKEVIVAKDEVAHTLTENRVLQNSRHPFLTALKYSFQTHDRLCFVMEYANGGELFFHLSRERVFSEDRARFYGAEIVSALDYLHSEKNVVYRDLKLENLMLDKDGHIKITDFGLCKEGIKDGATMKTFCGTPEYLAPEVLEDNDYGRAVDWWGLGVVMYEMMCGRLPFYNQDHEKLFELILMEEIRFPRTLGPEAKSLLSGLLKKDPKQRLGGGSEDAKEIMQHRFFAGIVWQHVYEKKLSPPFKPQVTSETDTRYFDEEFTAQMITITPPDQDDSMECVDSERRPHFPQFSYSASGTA

Q: With `COc1ccc(-c2oc3ncnc(N)c3c2-c2ccc(NS(=O)(=O)c3ccccc3)cc2)cc1` as the compound, how does the IC50 [1] read?
A: The IC50 was over 15 µM.

Q: For `Nc1ncnc2oc(-c3cccnc3)c(-c3ccc(NS(=O)(=O)c4ccccc4)cc3)c12`, which inhibition [2] is on record?
A: The inhibition was 100%.

Q: What about the IC50 [3] of the same compound?
A: Its IC50 is 1.12 µM.

Q: And the inhibition [4]?
A: The inhibition was 44%.

Q: And the inhibition [5]?
A: Its inhibition is 29%.

Q: What about the IC50 [1] of the same compound?
A: Its IC50 is 0.03 µM.

Q: And the inhibition [6]?
A: Its inhibition is -0%.

Q: What about the inhibition [7] of the same compound?
A: The inhibition was -0%.

Q: What about the inhibition [8] of the same compound?
A: Its inhibition is 27%.

Q: And the inhibition [9]?
A: The inhibition was 3%.

Q: And the inhibition [10]?
A: Its inhibition is 5%.

Q: And the inhibition [11]?
A: The inhibition was 3%.

Q: And the EC50 [12]?
A: The EC50 was 3.2 µM.

Q: And the inhibition [13]?
A: Its inhibition is 7%.

Q: Which IC50 [1] does the source give for `Nc1ncnc2oc(-c3cccnc3)c(-c3ccc(NS(=O)(=O)c4cccs4)cc3)c12` here?
A: The IC50 was 0.023 µM.

Q: With `Nc1ncnc2oc(-c3cccnc3)c(-c3ccc(NC(=O)c4cccc(F)c4)cc3)c12` as the compound, how does the IC50 [1] read?
A: Its IC50 is 1.59 µM.

Q: With `COc1ccc(-c2oc3ncnc(N)c3c2-c2ccc(OC)cc2)cc1` as the compound, how does the IC50 [1] read?
A: Its IC50 is over 15 µM.

Q: For `CC(=O)Nc1ccc(-c2c(-c3cccnc3)oc3ncnc(N)c23)cc1`, which IC50 [1] is on record?
A: The IC50 was 1.63 µM.

Q: With `CS(=O)(=O)Nc1ccc(-c2c(-c3cccnc3)oc3ncnc(N)c23)cc1` as the compound, how does the IC50 [1] read?
A: Its IC50 is 0.475 µM.
